A short description of assay [1]: Inhibition of Escherichia coli BL21(DE3) methionine aminopeptidase in presence of Fe(II) metal ions. An outline of the steps:
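Purified BL21(DE3)-expressed E. coli MetAP apoenzyme at 500 nM, activated with 50 μM FeCl2 plus 100 μM ascorbic acid. Buffer was 50 mM MOPS pH 7.0 with 200 μM Met-AMC, at room temperature. Hydrolysis was followed by fluorescence (ex 360/em 460 nm) at serially diluted inhibitor concentrations. IC50 was obtained by non-linear curve fit of percent inhibition.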

In assay [2] the test system is Bacillus subtilis. In words: Antibacterial activity against Bacillus subtilis. Format: functional, organism-based. The procedure, abridged:
(§1)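 Exponential-phase culture at 0.5 McFarland diluted 1000-fold in Mueller Hinton medium with 100 mM Tris pH 7.5, mixed with inhibitor at increasing concentrations plus resazurin (110 µM final). Fluorescence (ex 530/em 590) read every 5 min for 10 h at 37°C.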

Assay [3] relates to Escherichia coli. In words: Antibacterial activity against Escherichia coli D22. Format: functional, organism-based. The procedure, abridged:
as §1

The nature of assay [4]: Inhibition of Escherichia coli BL21(DE3) methionine aminopeptidase in presence of Co(II) metal ions. The procedure, abridged:
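Recombinant E. coli MetAP apoenzyme purified from BL21(DE3) cells, used at 500 nM and activated with 10 μM CoCl2. Buffer was 50 mM MOPS pH 7.0 with 200 μM Met-AMC substrate, at room temperature. AMC release was read by fluorescence (ex 360/em 460 nm) across serially diluted inhibitor. IC50 came from non-linear fitting of percent inhibition.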

The subject of assay [5] is Escherichia coli. In words: Antibacterial activity against Escherichia coli ATCC 25922. Format: functional, organism-based. An outline of the steps:
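Wild-type strain grown to exponential phase (0.5 McFarland), diluted 1000-fold in Tris-free Mueller Hinton medium, incubated with increasing inhibitor concentrations and 110 µM resazurin. Fluorescence (ex 530/em 590) monitored 10 h at 37°C at 5-min intervals.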

A short description of assay [6]: Inhibition of Escherichia coli BL21(DE3) methionine aminopeptidase in presence of Mn(II) metal ions. The procedure, abridged:
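E. coli MetAP apoenzyme, recombinant from BL21(DE3), at 500 nM and metallated with 20 μM MnCl2. Contained 50 mM MOPS pH 7.0 and 200 μM Met-AMC, at room temperature. IC50 was derived by non-linear fit of percent inhibition versus concentration.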

Assay [7] concerns Escherichia coli. In words: Antibacterial activity against Escherichia coli AS19. Format: functional, organism-based. The procedure, abridged:
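AS19 culture at 0.5 McFarland, exponential phase, diluted 1000-fold in Mueller Hinton medium containing 100 mM Tris pH 7.5, exposed to increasing inhibitor concentrations […]. Growth followed by absorbance at 600 nm every 5 min for 10 h at 37°C.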

Assay [8] concerns Priestia megaterium. In words: Antibacterial activity against Bacillus megaterium. Format: functional, organism-based. The procedure, abridged: as §1
Assay [9] has as its system Escherichia coli BL21(DE3). In words: Inhibition of Escherichia coli BL21(DE3) methionine aminopeptidase up to 100 uM in presence of Co(II) metal ions. An outline of the steps: (§2)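 Purified apoenzyme (500 nM) in 50 mM MOPS pH 7.0 with 200 µM Met-AMC, activated by 50 µM FeCl2 plus 100 µM ascorbic acid (Fe), 10 µM CoCl2 (Co) or 20 µM MnCl2 (Mn), with serially diluted inhibitor. AMC release read by fluorescence (ex 360/em 460) at room temperature. IC50 from non-linear fit of percent inhibition versus concentration.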

The subject of assay [10] is Escherichia coli BL21(DE3). As to the kind of experiment: Inhibition of Escherichia coli BL21(DE3) methionine aminopeptidase up to 100 uM in presence of Mn(II) metal ions. The procedure, abridged: as §2
Assay [11] relates to Escherichia coli BL21(DE3). In words: Inhibition of Escherichia coli BL21(DE3) methionine aminopeptidase up to 100 uM in presence of Fe(II) metal ions. The procedure, abridged:
as §2

pIC50: −log10 of the molar value. Converted amounts (≈) assume the structure as drawn. The source made the active and inactive calls.

As a reminder, the pIC50 is the IC50 on a negative log10 scale, so that one unit is a factor of ten. By MIC is commonly meant the smallest concentration in the dilution series that meets the test's criterion for growth inhibition. A low value points to inhibition by little substance. Turning to `Cc1ccsc1-c1ccc(O)c(O)c1`, the pIC50 in [1] is 5.10; in assay [2], 4.66; in [3] it was 5.05; in assay [4] it was 4.37; in assay [5], 3.75; in assay [6], 4.64. The pIC50 in assay [7] and in [8] was 4.82 each time. For the same compound, the MIC was 8 µg/mL (≈ 38.8 µM) in assay [2], 3 µg/mL (≈ 14.5 µM) in assay [3], 7 µg/mL (≈ 33.9 µM) in [7] and 13 µg/mL (≈ 63 µM) in assay [8].
Take `CC(=O)Nc1ccc(-c2csc(C)n2)cc1[N+](=O)[O-]`: the result in assay [9], in assay [10] and in assay [11] was inactive. In assay [7], this compound gave a negative-log IC50 (pIC50) of 4.20.
Turning to `Cc1nc(-c2ccc(O)cc2O)cs1`, the outcome in assay [9], in [10] and in assay [11] was inactive. The pIC50 in [7] was 4.02.
Take `Cc1nc(-c2ccc(O)c(C(N)=O)c2)cs1`: the result in assay [9], in assay [10] and in [11] was inactive. This compound gave a pIC50 in assay [7] of 3.90.
For `Cc1nc(-c2ccc(O)c(O)c2)cs1`, the pIC50 in [1] was 4.89; in [2], 4.17; in [3] it was 5.25; in assay [4], less than 4.00; in [5], 3.55; in [6], less than 4.00. Also, the pIC50 in assay [7] was 3.93; in [8], 4.16. Moreover, the MIC amounted to 41 µg/mL (≈ 198 µM) in assay [2], 4 µg/mL (≈ 19.3 µM) in assay [3], 91 µg/mL (≈ 439 µM) in assay [7] and 73 µg/mL (≈ 352 µM) in [8].
For the compound `COc1ccc(-c2csc(C)n2)cc1OC`, the outcome in assay [9], in [10] and in [11] was inactive. For the same compound, the pIC50 in [7] was 3.69.
For the compound `Cc1nc(-c2ccc(N)c(N)c2)cs1`, the outcome in assay [9], in assay [10] and in assay [11] was inactive. The compound also had a pIC50 in [7] of 3.93.
Consider `Cc1nc(-c2cccc(O)c2)cs1`, for which the result in assay [9], in [10] and in assay [11] was inactive. This compound also gave a pIC50 in [7] of 3.80.

For the origin of these results see ChEMBL document CHEMBL1140109, “Discovery of inhibitors of Escherichia coli methionine aminopeptidase with the Fe(II)-form selectivity and antibacterial activity” (J Med Chem, 2008).
